Source: ChEMBL document CHEMBL4152390, “Discovery of the First-in-Class Dual Histone Deacetylase-Proteasome Inhibitor” (J Med Chem, 2018)
Calls of active or inactive are those of the source. No cut-off for these calls is given here.

Key:
Histone deacetylase 1 = Histone deacetylase 1 (Homo sapiens, UniProt Q13547); experiment: Inhibition of C-terminal FLAG-His-tagged full length recombinant human HDAC1 expressed in Sf21 insect cells using RHKK(Ac)AMC as substrate by fluorescence-based assay
Histone deacetylase 2 = Histone deacetylase 2 (Homo sapiens, UniProt Q92769); experiment: Inhibition of C-terminal GST-tagged recombinant human HDAC2 expressed in baculovirus infected insect cells using RHKK(Ac)AMC as substrate by fluorescence-based assay
Sequence of Histone deacetylase 2 (Q92769 whole entry): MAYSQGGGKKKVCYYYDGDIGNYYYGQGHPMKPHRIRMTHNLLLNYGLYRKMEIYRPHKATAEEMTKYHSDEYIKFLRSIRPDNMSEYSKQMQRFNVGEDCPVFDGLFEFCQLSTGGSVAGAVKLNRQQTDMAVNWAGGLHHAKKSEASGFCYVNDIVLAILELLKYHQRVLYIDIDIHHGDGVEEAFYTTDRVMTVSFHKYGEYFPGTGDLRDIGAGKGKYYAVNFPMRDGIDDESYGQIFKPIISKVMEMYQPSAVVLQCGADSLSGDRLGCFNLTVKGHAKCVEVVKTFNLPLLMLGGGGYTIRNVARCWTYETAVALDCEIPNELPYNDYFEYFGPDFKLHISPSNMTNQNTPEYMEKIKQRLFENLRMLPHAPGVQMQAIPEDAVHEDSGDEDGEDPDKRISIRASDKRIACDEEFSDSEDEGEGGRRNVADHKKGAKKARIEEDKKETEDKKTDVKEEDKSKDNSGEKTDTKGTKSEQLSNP

SUP-B15 [1] = experiment: Inhibition of HDAC6/chymotrypsin-like activity of 20S proteasome in imatinib-resistant human SUP-B15 cells assessed as increase in cleaved PARP expression at 0.1 to 10 uM after 24 hrs by immunoblot assay; format: cell-based
Summary of the method: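 Cells exposed for 24 h at indicated concentrations; lysates immunoblotted for acetyl-α-tubulin, acetyl-histone H3, PARP, with GAPDH as loading control.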

[2] = biological target: T1, Proteasome Macropain subunit MB1 (Homo sapiens, UniProt P28074); experiment: Inhibition of chymotrypsin-like activity of 20S proteasome in human HL60 cells using Suc-LLVY aminoluciferin as substrate after 2 hrs by proteasome-Glo assay; format: cell-based
T1 sequence (P28074 whole entry): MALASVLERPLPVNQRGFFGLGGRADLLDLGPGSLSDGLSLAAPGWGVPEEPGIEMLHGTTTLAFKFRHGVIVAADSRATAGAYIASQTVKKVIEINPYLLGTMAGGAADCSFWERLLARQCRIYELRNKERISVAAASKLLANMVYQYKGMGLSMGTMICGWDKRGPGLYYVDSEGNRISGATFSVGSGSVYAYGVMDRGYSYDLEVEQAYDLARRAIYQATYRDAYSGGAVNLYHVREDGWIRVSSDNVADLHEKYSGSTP

[3] = biological target: T1, Proteasome Macropain subunit MB1; experiment: Inhibition of chymotrypsin-like activity of 20S proteasome in human SEM cells using Suc-LLVY aminoluciferin as substrate after 2 hrs by proteasome-Glo assay; format: cell-based
[4] = biological target: Proteasome Macropain subunit (Homo sapiens) (UniProt P49721); experiment: Inhibition of trypsin-like activity of 20S proteasome in human HL60 cells at 4 nM to 25 uM using Z-LRR-aminoluciferin as substrate after 2 hrs by proteasome-Glo assay; format: cell-based
Sequence of Proteasome Macropain subunit (Homo sapiens) (P49721 whole entry): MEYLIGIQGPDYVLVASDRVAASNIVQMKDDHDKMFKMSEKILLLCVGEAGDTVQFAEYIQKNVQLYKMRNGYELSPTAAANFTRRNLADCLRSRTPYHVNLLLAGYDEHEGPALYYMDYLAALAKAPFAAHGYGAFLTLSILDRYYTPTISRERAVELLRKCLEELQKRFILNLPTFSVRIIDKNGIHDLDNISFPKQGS

[5] = biological target: Proteasome Macropain subunit (Homo sapiens) (UniProt P49721); experiment: Inhibition of trypsin-like activity of 20S proteasome in human SEM cells at 4 nM to 25 uM using Z-LRR-aminoluciferin as substrate after 2 hrs by proteasome-Glo assay; format: cell-based
[6] = biological target: T2, Proteasome component C5 (Homo sapiens) (UniProt P20618); experiment: Inhibition of caspase-like activity of 20S proteasome in human HL60 cells at 4 nM to 25 uM using Z-nLPnLD-aminoluciferin as substrate after 2 hrs by proteasome-Glo assay; format: cell-based
T2 sequence (whole entry): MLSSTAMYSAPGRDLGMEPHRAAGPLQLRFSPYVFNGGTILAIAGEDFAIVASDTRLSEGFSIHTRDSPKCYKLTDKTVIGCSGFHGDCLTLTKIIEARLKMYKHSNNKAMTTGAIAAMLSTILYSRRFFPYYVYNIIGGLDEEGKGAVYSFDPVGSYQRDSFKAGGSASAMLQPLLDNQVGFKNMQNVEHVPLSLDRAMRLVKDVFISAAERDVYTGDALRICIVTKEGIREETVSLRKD

[7] = biological target: T2, Proteasome component C5 (Homo sapiens); experiment: Inhibition of caspase-like activity of 20S proteasome in imatinib-resistant human SUP-B15 cells at 4 nM to 25 uM using Z-nLPnLD-aminoluciferin as substrate after 2 hrs by proteasome-Glo assay; format: cell-based
SEM cells [8] = experiment: Cytotoxicity against human SEM cells after 72 hrs by CellTiter-Glo luminescent cell viability assay; format: functional, cell-based
Summary of the method: (§1)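 Inhibitors dispensed in increasing concentrations (50 nM–25 μM) and cells exposed 72 h. Viability read by ATP-dependent luminescence (CellTiter-Glo). Raw data normalized to controls. IC50 obtained by sigmoid dose–response fit with non-linear regression.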

KCL-22 [9] = experiment: Cytotoxicity against human KCL22 cells after 72 hrs by CellTiter-Glo luminescent cell viability assay; format: functional, cell-based; conditions: KCL-22, 72 h; summary of the method: as §1
SUP-B15 [10] = experiment: Cytotoxicity against imatinib-resistant human SUP-B15 cells after 72 hrs by CellTiter-Glo luminescent cell viability assay; format: functional, cell-based; conditions: SUP-B15, 72 h
KCL-22 [11] = experiment: Cytotoxicity against imatinib-resistant human KCL22 cells after 72 hrs by CellTiter-Glo luminescent cell viability assay; format: functional, cell-based; conditions: KCL-22, 72 h; summary of the method: as §1
[12] = Cytotoxicity against human RPMI18226 cells after 72 hrs by CellTiter-Glo luminescent cell viability assay; format: functional, cell-based; conditions: RPMI18226, 72 h
[13] = Cytotoxicity against human BCP-ALL cells derived from patient 1 after 72 hrs by CellTiter-Glo luminescent cell viability assay; format: functional, cell-based
SEM cells [14] = experiment: Induction of early differentiation of human SEM cells assessed as increase in CD14 expression at IC50 to 2 times IC50 after 72 hrs by FACS analysis; format: functional, cell-based
Summary of the method: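 Surface CD11b and CD14 measured by FACS using fluorochrome-coupled monoclonal antibodies with matched isotype controls, after treatment in liquid medium.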

SEM cells [15] = experiment: Reduction of colony forming capacity of human SEM cells at IC50 to 2 times IC50 after 48 hrs; format: functional, cell-based
Summary of the method: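 SEM cells pretreated in liquid medium (methods: 24 h; legend: 48 h), then plated in semisolid methylcellulose-based medium containing compound or control; colonies counted after 14 days.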

SEM cells [16] = experiment: Inhibition of HDAC6/chymotrypsin-like activity of 20S proteasome in human SEM cells assessed as increase in Grp94 protein expression at 0.1 to 10 uM after 18 hrs by Western blot assay; format: cell-based
Summary of the method: (§2)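 Cells treated 18 h at indicated concentrations; lysates analysed by western blot for heat shock (Grp94, HSP70, HSP40, HSP27), UPR (BIP, ATF4, ATF6, pJNK) and autophagy (LC3B, p62) proteins.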

SEM cells [17] = experiment: Inhibition of HDAC6/chymotrypsin-like activity of 20S proteasome in human SEM cells assessed as increase in p62 protein expression at 0.1 to 10 uM after 18 hrs by Western blot assay; format: cell-based; summary of the method: as §2

Sequence of Histone deacetylase 1 (Q13547 whole entry): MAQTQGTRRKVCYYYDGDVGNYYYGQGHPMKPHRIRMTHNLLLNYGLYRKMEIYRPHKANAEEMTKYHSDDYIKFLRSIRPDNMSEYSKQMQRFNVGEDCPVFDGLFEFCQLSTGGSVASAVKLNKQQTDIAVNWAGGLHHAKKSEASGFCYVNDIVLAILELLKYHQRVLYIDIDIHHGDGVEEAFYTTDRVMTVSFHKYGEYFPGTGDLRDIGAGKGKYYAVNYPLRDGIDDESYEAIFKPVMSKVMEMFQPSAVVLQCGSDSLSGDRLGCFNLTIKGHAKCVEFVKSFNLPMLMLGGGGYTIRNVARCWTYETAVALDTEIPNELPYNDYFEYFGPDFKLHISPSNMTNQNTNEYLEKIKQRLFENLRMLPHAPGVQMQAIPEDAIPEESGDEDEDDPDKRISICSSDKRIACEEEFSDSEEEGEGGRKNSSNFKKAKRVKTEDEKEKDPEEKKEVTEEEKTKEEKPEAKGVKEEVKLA

Compound: C[C@H](NC(=O)[C@H](CC(=O)NCC(C)(C)C)NC(=O)c1ccc(C(=O)NO)cc1)C(=O)NCc1ccccc1
- IC50 (Histone deacetylase 1): 6.9 µM
- IC50 (Histone deacetylase 2): 18 µM
- inhibition (SUP-B15 [1]): Active
- IC50 [2]: 0.26 µM
- IC50 [3]: 0.394 µM
- inhibition [4]: inactive
- inhibition [5]: inactive
- inhibition [6]: inactive
- inhibition [7]: inactive
- IC50 (SEM cells [8]): 0.89 µM
- IC50 (KCL-22 [9]): 3.14 µM
- IC50 (SUP-B15 [10]): 1.83 µM
- IC50 (KCL-22 [11]): 2.58 µM
- IC50 [12]: 1.75 µM
- IC50 [13]: 2.06 µM
- Activity (SEM cells [14]): Active
- Activity (SEM cells [15]): Active
- inhibition (SEM cells [16]): Active
- inhibition (SEM cells [17]): Active
